Experimental data gathered from unrelated publications.
Lines come from different studies, so protocols differ.
Target: Acetylcholinesterase (ache, Electrophorus electricus, UniProt O42275)
Observed: enzyme activity
Action: inhibitor

| Compound | test | conditions | IC50 [µM] |
| --- | --- | --- | --- |
| C#CCNc1nc(NCCCC2CCN(Cc3ccccc3)CC2)c(C#N)cc1C#N | Ellman | – | 0.0047 |
| Cc1c(C(=O)[C@H]2[C@H](c3c[nH]c4ccccc34)[C@H]3CCCN3[C@]23C(=O)Nc2cc(Cl)ccc23)cnn1-c1ccccc1 | Ellman | – | > 100 |
| O=C(NCCN1CCN(Cc2ccccc2)CC1)c1cc2ccccc2o1 | Ellman | – | 18.5 |
| CC=C1[C@H]2C=C(C)C[C@]1(N)c1cc(C#N)c(=O)[nH]c1C2 | Ellman | – | 33.9 |
| O=C(CNC(=S)NN=Cc1ccc([N+](=O)[O-])cc1)c1ccc(Cl)cc1 | Ellman | – | 340 |
| Cc1c(C(=O)[C@H]2[C@H](c3cn(C)c4ccccc34)[C@H]3CSCN3[C@]23C(=O)Nc2cc(Cl)ccc23)cnn1-c1ccccc1 | Ellman | – | > 100 |
| CC=C1[C@H]2C=C(C)C[C@]1(N)c1cc(OCCC)c(=O)[nH]c1C2 | Ellman | – | 10.2 |
| C#CCN(C)c1nc(NCCCCC2CCN(Cc3ccccc3)CC2)c(C#N)cc1C#N | Ellman | – | 0.00074 |
| O=C(NCC1CCN(Cc2ccccc2)CC1)c1cc2ccccc2o1 | Ellman | – | 30 |
| CC=C1[C@H]2C=C(C)C[C@]1(N)c1cc(F)c(=O)[nH]c1C2 | Ellman | – | 1.23 |
| Cc1c(C(=O)[C@H]2[C@H](c3c[nH]c4ccccc34)[C@H]3CSCN3[C@]23C(=O)Nc2ccccc23)cnn1-c1ccccc1 | Ellman | – | 57.1 |
| CCOc1ccc(C=NNC(=S)NCC(=O)c2ccc(-c3ccccc3)cc2)cc1 | Ellman | – | 460 |
| Cc1c(C(=O)[C@H]2[C@H](c3c[nH]c4ccc(Br)cc34)[C@H]3CSCN3[C@]23C(=O)Nc2ccc([N+](=O)[O-])cc23)cnn1-c1ccccc1 | Ellman | – | 24.1 |
| CC=C1[C@H]2C=C(C)C[C@]1(N)c1cc(C)c(=O)[nH]c1C2 | Ellman | – | 0.35 |
| Cc1c(C(=O)[C@H]2[C@H](c3cn(C)c4ccccc34)[C@H]3CCCN3[C@]23C(=O)Nc2cc(Cl)ccc23)cnn1-c1ccccc1 | Ellman | – | > 100 |
| CC(C)=CCC/C(C)=C/COc1cc(O)cc(O)c1C(=O)c1ccccc1 | – | – | 192 |
| COc1cccc2cc(C(=O)NCC3CCN(Cc4ccccc4)CC3)oc12 | Ellman | – | 19.9 |
| CC=C1[C@H]2C=C(C)C[C@]1(N)c1ccc(OC)nc1C2 | Ellman | – | 3.67 |
| O=C(NNS(=O)(=O)c1ccc(Br)cc1)C(=O)NNS(=O)(=O)c1ccc(Br)cc1 | Ellman | with preincubation | 3.28 |
| CC=C1[C@H]2C=C(C)C[C@]1(N)c1cc(OCCCC)c(=O)[nH]c1C2 | Ellman | – | 110 |
| CC1=C(C)C(=O)O[C@@H]([C@](C)(O)[C@H]2CC[C@H]3[C@@H]4[C@@H]5O[C@@H]5[C@@]5(O)CC=CC(=O)[C@]5(C)[C@H]4CC[C@]23C)C1 | Ellman | – | 107 |
